Values joined by “and” are separate entries in the source; they are usually repeats but may differ in a detail not shown here. Equal values may be shown once.
How the values were obtained:
[1] = tested on: Rattus norvegicus; assay: Percent conversion of testosterone to dihydrotestosterone in prostate of rats at 0 mg/kg of compound given perorally; assay type: functional, Prostate gland; settings: route oral
Outline: (§1)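 Rats dosed orally at 1–30 mg/kg, with controls at 0 mg/kg. Prostates removed 4 h later and homogenized. Testosterone and DHT in the homogenate measured by radioimmunoassay and expressed as % conversion of T to DHT. Mean ± SEM of four rats. Groups compared with the 0 mg/kg control by Dunnett test.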

[2] = tested on: Rattus norvegicus; assay: Percent conversion of testosterone to dihydrotestosterone in prostate of rats at 10 mg/kg of compound given perorally; assay type: functional, Prostate gland; settings: route oral; outline: as §1
[3] = tested on: Rattus norvegicus; assay: Percent conversion of testosterone to dihydrotestosterone in prostate of rats at 1 mg/kg of compound given perorally; assay type: functional, Prostate gland; settings: route oral; outline: as §1
[4] = tested on: Rattus norvegicus; assay: Percent conversion of testosterone to dihydrotestosterone in prostate of rats at 30 mg/kg of compound given perorally; assay type: functional, Prostate gland; settings: route oral; outline: as §1
[5] = tested on: Rattus norvegicus; assay: Percent conversion of testosterone to dihydrotestosterone in prostate of rats at 3 mg/kg of compound given perorally; assay type: functional, Prostate gland; settings: route oral; outline: as §1
[6] = Compound was tested in vitro for inhibitory activity against 5-alpha reductase isozyme homogenated from transfected Namalwa; assay type: functional
Outline: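 Homogenate of Namalwa cells transfected to express human type 2 isozyme, 40 μg cellular protein per assay. Buffer 0.1 M Na2HPO4–citrate pH 5.5 with 0.3 μM [14C]testosterone and 2 mM NADPH, across a range of drug concentrations. IC50 given as mean ± SEM of three separate experiments.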

[7] = molecular target: T1, 3-oxo-5-alpha-steroid 4-dehydrogenase 1 (Rattus norvegicus, UniProt P24008); assay: 5 alpha- reductase inhibitory activity; assay type: functional
T1 sequence (P24008 whole entry): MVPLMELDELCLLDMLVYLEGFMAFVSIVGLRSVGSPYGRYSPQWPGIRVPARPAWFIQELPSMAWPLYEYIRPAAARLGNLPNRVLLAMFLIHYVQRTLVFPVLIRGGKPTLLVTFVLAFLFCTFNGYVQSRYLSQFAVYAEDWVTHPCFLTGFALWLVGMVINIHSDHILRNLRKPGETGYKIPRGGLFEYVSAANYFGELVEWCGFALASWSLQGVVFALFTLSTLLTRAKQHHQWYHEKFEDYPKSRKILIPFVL

[8] = molecular target: T2, 3-oxo-5-alpha-steroid 4-dehydrogenase 2 (Rattus norvegicus, UniProt P31214); assay: Compound was tested in vitro for inhibitory activity against type 2 5-alpha reductase Isozyme homogenated from rat epididymis; assay type: functional
T2 sequence (P31214 whole entry): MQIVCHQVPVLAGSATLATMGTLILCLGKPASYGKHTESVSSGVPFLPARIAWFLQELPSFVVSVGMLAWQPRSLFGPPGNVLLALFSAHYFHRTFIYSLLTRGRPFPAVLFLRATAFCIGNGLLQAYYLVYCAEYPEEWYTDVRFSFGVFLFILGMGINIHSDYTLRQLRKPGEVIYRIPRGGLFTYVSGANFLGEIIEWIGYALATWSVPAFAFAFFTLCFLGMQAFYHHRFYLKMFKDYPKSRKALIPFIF
Outline: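 Epididymal particulates from male Wistar rats (200–300 g), pelleted at 100000g for 0.5 h. Compounds added in ethanol. Incubated 37 °C for 10 min, then stopped and extracted with ethyl acetate. Inhibition taken from [14C]DHT conversion versus a blank.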

[9] = molecular target: T3, 3-oxo-5-alpha-steroid 4-dehydrogenase 1 (Rattus norvegicus) (UniProt P24008); assay: Inhibitory activity of compound towards 5-alpha reductase from rat =; settings: 100 nM
T3 sequence (whole entry): T1 sequence (P24008 whole entry)

[10] = tested on: Rattus norvegicus; assay: Concentration of testosterone (T) and DHT in homogenate was determined by radio immunoassay. Values are presented of Four rats, at dose mg/kg, p.o. =10.; assay type: functional; outline: as §1

| SMILES | IC50 [6] [µM] | IC50 [7] [µM] | IC50 [8] [µM] | IC50 [9] [µM] | Conversion [1] | Conversion [2] [%] | Conversion [3] [%] | Conversion [4] [%] | Conversion [5] [%] | Conversion [10] [%] |
| --- | --- | --- | --- | --- | --- | --- | --- | --- | --- | --- |
| Cc1c(O[C@@H](C)c2ccc(CC(C)C)cc2)ccc(C(=O)Nc2ccccc2OCCCC(=O)O)c1C (racemic) | 0.0787 | – | – | – | 91% | 56 | 82 | 54 | 88 | – |
| CC/C(=C\C(=O)Nc1ccccc1OCCCC(=O)O)c1ccc2c(ccn2C(c2ccccc2)c2ccccc2)c1 | – | 0.0025 | – | – | – | – | – | – | – | – |
| C/C(=C\C(=O)Nc1ccccc1OCCCC(=O)O)c1ccc2c(ccn2C(c2ccccc2)c2ccccc2)c1 | – | 0.0056 | – | – | – | – | – | – | – | – |
| CC(C)(C)NC(=O)[C@H]1CC[C@H]2[C@@H]3CC[C@H]4NC(=O)C=C[C@]4(C)[C@H]3CC[C@]12C [FINASTERIDE] | 0.00058 | – | 0.0021 | 0.01 | 84% | 50 | 64 | 39 | 49 | – |

Further lines, with some results ahead:

| IC50 [6] [µM] | IC50 [7] [µM] | IC50 [8] [µM] | IC50 [9] [µM] | SMILES | Conversion [1] | Conversion [2] [%] | Conversion [3] [%] | Conversion [4] [%] | Conversion [5] [%] | Conversion [10] [%] |
| --- | --- | --- | --- | --- | --- | --- | --- | --- | --- | --- |
| 0.215 | – | – | – | C/C(=C\C(=O)Nc1ccccc1OCCCC(=O)O)c1ccc2c(ccn2C(c2ccc(F)cc2)c2ccc(F)cc2)c1 | 98% and 93% | 85 | – | 62 | – | – |
| 0.341 | – | – | – | CCCC(CCC)n1ccc2cc(/C(=C/C(=O)Nc3ccccc3OCCCC(=O)O)CC)ccc21 | 96% | 84 | – | 73 | 87 | 84 |
| 0.357 | – | – | – | CC/C(=C\C(=O)Nc1ccccc1OCCCC(=O)O)c1ccc2c(ccn2C(c2ccc(F)cc2)c2ccc(F)cc2)c1 | 94% | 70 | – | 50 | 76 | – |
